Assay results collected from several papers.
Each line is one published result; the experiments were not run side by side.

| SMILES | system | setting | Papp [×10⁻⁶ cm/s] |
| --- | --- | --- | --- |
| c1ccc(-c2nc(NCCn3ccnc3)c3ccccc3n2)nc1 | PAMPA | 10 µM, 3 h, pH 7.4 | 8.4 |
| N=c1c2c(-c3ccccc3)c(-c3ccccc3)n(Cc3ccc(OC(F)(F)F)cc3)c2ncn1[C@H]1CC[C@H](O)CC1 | PAMPA | 50 µM, 30 min | 1250 |
| CC(C)Nc1ccnc(Nc2ccccc2-c2ccccc2)n1 | PAMPA | 50 nM, 30 min | 2360 |
| CC(C)[C@@H]1NC(=O)[C@@H](Cc2ccccc2)OC(=O)CN(C)C(=O)[C@H](C(C)C)NC(=O)[C@@H](Cc2ccccc2)OC(=O)CN(C)C1=O | PAMPA |  | 56 |
| c1cncc(-c2cccc(Nc3nccc(NC4CCOCC4)n3)c2)c1 | PAMPA | 50 nM, 30 min | 1840 |
| CC[C@H](C)[C@@H]1NC(=O)[C@@H](Cc2ccccc2)OC(=O)CNC(=O)[C@H]([C@@H](C)CC)NC(=O)[C@@H](Cc2ccccc2)OC(=O)CNC1=O | PAMPA |  | 47 |
| CC(C)NCC(O)COc1cccc2ccccc12 (centres unmarked) | PAMPA-BBB | 0.5 µM, 4 h, pH 7.4 | 4.82 |
| Cc1cc(N)nc(C#CCCN(C)C)c1 | PAMPA-BBB | 200 µM, 17 h | 4.7 |
| COCC(C)Nc1ccnc(Nc2cccc(-c3cccnc3)c2)n1 (centres unmarked) | PAMPA | 50 nM, 30 min | 1910 |
| O=C(O)c1ccc2c(c1)nc(Nc1cccc(Cl)c1)c1ccncc12 | PAMPA | 5 h, pH 7.4 | 0.728 |
| O=c1[nH]c2sc3c(c2c(=O)n1O)CCNC3 | PAMPA | 10 µM, 5 h | 0.07 |
| COc1ccc(Nc2nc(-c3ccccn3)nc3ccccc23)cc1 | PAMPA | 10 µM, 3 h, pH 7.4 | 36.3 |
| Cc1csc2[nH]c(=O)n(O)c(=O)c12 | PAMPA | 10 µM, 5 h | 0.2 |
| N=c1c2c(-c3ccccc3)cn(Cc3ccccc3)c2ncn1C1CCOCC1 | PAMPA | 50 µM, 30 min | 1730 |
| O=C(Nc1ccn(Cc2ccc(O)cc2C(F)(F)F)n1)c1c(F)cccc1F | PAMPA |  | 36 |
| Cc1nc2n(c(=O)c1CCN1CCC(c3noc4cc(F)ccc34)CC1)CCCC2 | PAMPA-BBB | 50 µM, 16 h, pH 7.4 | 15.5 |
| CCCCNc1ccnc(Nc2cccc(-c3cccnc3)c2)n1 | PAMPA | 50 nM, 30 min | 1720 |
| Cc1c(C)n(Cc2ccccc2)c2ncn(C3CCOCC3)c(=N)c12 | PAMPA | 50 µM, 30 min | 1680 |
| Cc1noc(C)c1-c1ccc2nc(-c3cnn(CC(C)(C)O)c3)nc(N3CCOC[C@@H]3c3ccccc3)c2c1 | PAMPA |  | 1180 |
| CN(C)CCn1cnc2c(c(-c3ccccc3)c(-c3ccccc3)n2Cc2ccccc2)c1=N | PAMPA | 50 µM, 30 min | 1360 |
| O=c1[nH]c2cc(-c3ccc(Cl)cc3)ccc2c(=O)n1O | PAMPA | 10 µM, 5 h | 1.7 |
| Oc1ccc(-c2nc(N3CCC(c4ccccn4)C3)c3ccccc3n2)cc1 (centres unmarked) | PAMPA | 10 µM, 3 h, pH 7.4 | 32.8 |

| SMILES | system | setting | Papp [×10⁻⁶ cm/s] |
| --- | --- | --- | --- |
| COc1ccc(C(CO)Nc2ncnc3sc(-c4ccccc4)cc23)cc1 (centres unmarked) | PAMPA |  | 240 |
| O=c1[nH]c2cc(-c3ccc(F)cc3)sc2c(=O)n1O | PAMPA | 10 µM, 5 h | 0.6 |
| N=c1c2c(-c3ccccc3)c(-c3ccccc3)n(Cc3ccc(S(N)(=O)=O)cc3)c2ncn1C1CCOCC1 | PAMPA | 50 µM, 30 min | 1 |
| CCN1CCc2c(sc3[nH]c(=O)n(O)c(=O)c23)C1 | PAMPA | 10 µM, 5 h | 0.08 |
| c1ccc(-c2nc(NCc3nc4ccccc4o3)c3ccccc3n2)nc1 | PAMPA | 10 µM, 3 h, pH 7.4 | 27.8 |
| CC(C)Nc1ccnc(Nc2cccc(C(C)(C)C)c2)n1 | PAMPA | 50 nM, 30 min | 1600 |
| N=c1c2c(-c3ccccc3)cn(Cc3ccccc3)c2ncn1Cc1ccco1 | PAMPA | 50 µM, 30 min | 1740 |
| COC(=O)c1cccc(-c2cccc(Nc3nccc(NC4CCCCC4)n3)c2)c1 | PAMPA | 50 nM, 30 min | 76.9 |
| O=c1[nH]c2cc(-c3ccc(Cl)cc3)sc2c(=O)n1O | PAMPA | 10 µM, 5 h | 1 |
| O=C(NCCN1CCCC1)c1cc(-c2ccc(CN3CCOCC3)cc2)nc2ccc(F)cc12 | PAMPA |  | 7.3 |
| CCn1ccc2nc(-c3ccccn3)nc(N3CCC(c4ccccn4)C3)c21 (centres unmarked) | PAMPA | 10 µM, 3 h, pH 7.4 | 21 |
| c1ccc(-c2cccc(Nc3nccc(NC4CCCCC4)n3)c2)nc1 | PAMPA | 50 nM, 30 min | 1530 |
| O=C(O)c1ccc2c(c1)nc(NCc1ccccc1)c1ncncc12 | PAMPA | 5 h, pH 7.4 | 2.79 |
| Cc1cccnc1CNc1nc(-c2ccccn2)nc2ccccc12 | PAMPA | 10 µM, 3 h, pH 7.4 | 27.1 |
| N#Cc1ccc(/C=C/CN(CC[C@H](N)C(=O)O)C[C@H]2O[C@@H](n3cnc4c(N)ncnc43)[C@H](O)[C@@H]2O)cc1 | PAMPA | 200 µM, 5 h | 0.01 |
| Cc1cc(C)c2cc(C(=O)NC3CCCCCCC3)[nH]c2c1 | PAMPA | 16 h | 0.18 |
| O=c1[nH]c2sccc2c(=O)n1O | PAMPA | 10 µM, 5 h | 0.08 |
| c1ccc(-c2nc(N3CCc4nc[nH]c4C3)c3ccccc3n2)nc1 | PAMPA | 10 µM, 3 h, pH 7.4 | 11.8 |
| Cc1cc(-c2ccc(Sc3cc(=O)n(O)c(=O)[nH]3)cc2)ccc1F | PAMPA | 10 µM, 5 h | 1.1 |
| C[C@@H](NC(=O)[C@@H](CC(=O)N1CCC(N2CCCCC2)CC1)N1C(=O)[C@@H](N2C(=O)OC[C@@H]2c2ccccc2)[C@H]1/C=C/c1cccc(F)c1)c1ccccc1 | PAMPA-BBB | 25 µg/mL, 18 h, pH 7.4 | > 4 |
| NC(=O)C1CCN(c2nc(-c3ccccn3)nc3ccccc23)C1 (centres unmarked) | PAMPA | 10 µM, 3 h, pH 7.4 | 8 |
| CC(C)(C)Nc1ccnc(Nc2cccc(-c3cccnc3)c2)n1 | PAMPA | 50 nM, 30 min | 1990 |
